Data reported in ChEMBL document CHEMBL4706620, “Design, synthesis, biological activity evaluation of 3-(4-phenyl-1H-imidazol-2-yl)-1H-pyrazole derivatives as potent JAK 2/3 and aurora A/B kinases multi-targeted inhibitors” (Eur J Med Chem, 2021).

What was measured:
K562 [1] = test: Cell cycle arrest in human K562 cells assessed as accumulation of diploid cells at S phase at 1 uM incubated for 48 hrs by propidium iodide staining based flow cytometric analysis (reference value: 35.94 %); assay type: functional
[2] = target: T1, Aurora kinase A (Homo sapiens) (UniProt O14965); test: Inhibition of Aurora A phosphorylation in human HCT116 cells incubated for 48 hrs by Western blot analysis; assay type: cell-based; conditions: HCT-116, dose 1-20 µM
T1 sequence (whole entry): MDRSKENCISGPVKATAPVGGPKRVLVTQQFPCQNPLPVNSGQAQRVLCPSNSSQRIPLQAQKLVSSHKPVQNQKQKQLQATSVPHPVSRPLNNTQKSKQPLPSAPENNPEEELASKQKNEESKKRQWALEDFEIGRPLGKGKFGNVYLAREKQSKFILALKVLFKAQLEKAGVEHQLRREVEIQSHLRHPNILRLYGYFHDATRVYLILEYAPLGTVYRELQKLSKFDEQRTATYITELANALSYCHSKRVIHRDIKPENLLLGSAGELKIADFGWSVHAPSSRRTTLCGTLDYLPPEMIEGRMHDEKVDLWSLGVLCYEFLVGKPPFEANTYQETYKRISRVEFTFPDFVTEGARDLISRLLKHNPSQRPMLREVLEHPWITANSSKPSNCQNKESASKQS
Method in brief: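 K562 or HCT116 cells treated 48 h at 1, 10 and 20 µM alongside untreated control; lysed in cold RIPA, protein by BCA, SDS-PAGE, nitrocellulose transfer, 5% milk block, primary antibody overnight at 4 °C, secondary 1 h; p-Aurora A, p-Aurora B, p-STAT3, p-STAT5 probed with GAPDH loading control.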

K562 [3] = test: Cell cycle arrest in human K562 cells assessed as accumulation of diploid cells at G2 phase at 10 uM incubated for 48 hrs by propidium iodide staining based flow cytometric analysis (reference value: 7.73 %); assay type: functional

SMILES: O=C(Nc1c[nH]nc1-c1nc(-c2ccc(CN3CCOCC3)cc2)c[nH]1)c1cccc(Cl)c1
- Activity (K562 [1]): 35.82%
- inhibition [2]: Dose-dependent effect
- Activity (K562 [3]): 16.27%
